Assays:
[1] = target: T1, P-gp (Homo sapiens, UniProt P08183); test: rhodamine 123 accumulation assay by flow cytometry in MCF-7/DX1 cells; type: cell-based
Outline: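 P-gp-overexpressing MCF-7/DX1 breast adenocarcinoma cells, maintained with 1 µM doxorubicin. 125,000 cells in suspension loaded with 0.5 µg/mL (1.3 µM) rhodamine 123, alone or with test compound, 30–40 min, 37°C. Pelleted, then re-incubated 30–40 min, 37°C in fresh medium with test compound or 1 µM GF120918. Resuspended in ice-cold PBS pH 7.4; 488 nm laser, 530 band-pass (FL1), 10,000 cells/point. IC50 fitted from concentration series.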

[2] = target: P-gp ATPase activity (Homo sapiens, UniProt P08183); test: P-gp ATPase assay, crude High Five insect cell membranes; type: biochemical; settings: Pi release
[3] = target: T1, P-gp; test: [3H]daunomycin radioactive substrate accumulation assay in MCF-7/DX1 cells; type: cell-based; settings: read-out: IC50, cellular accumulation of [3H]daunomycin, [3H]daunomycin 0.25 µCi/mL, scintillation counting

T1 sequence (P08183 whole entry): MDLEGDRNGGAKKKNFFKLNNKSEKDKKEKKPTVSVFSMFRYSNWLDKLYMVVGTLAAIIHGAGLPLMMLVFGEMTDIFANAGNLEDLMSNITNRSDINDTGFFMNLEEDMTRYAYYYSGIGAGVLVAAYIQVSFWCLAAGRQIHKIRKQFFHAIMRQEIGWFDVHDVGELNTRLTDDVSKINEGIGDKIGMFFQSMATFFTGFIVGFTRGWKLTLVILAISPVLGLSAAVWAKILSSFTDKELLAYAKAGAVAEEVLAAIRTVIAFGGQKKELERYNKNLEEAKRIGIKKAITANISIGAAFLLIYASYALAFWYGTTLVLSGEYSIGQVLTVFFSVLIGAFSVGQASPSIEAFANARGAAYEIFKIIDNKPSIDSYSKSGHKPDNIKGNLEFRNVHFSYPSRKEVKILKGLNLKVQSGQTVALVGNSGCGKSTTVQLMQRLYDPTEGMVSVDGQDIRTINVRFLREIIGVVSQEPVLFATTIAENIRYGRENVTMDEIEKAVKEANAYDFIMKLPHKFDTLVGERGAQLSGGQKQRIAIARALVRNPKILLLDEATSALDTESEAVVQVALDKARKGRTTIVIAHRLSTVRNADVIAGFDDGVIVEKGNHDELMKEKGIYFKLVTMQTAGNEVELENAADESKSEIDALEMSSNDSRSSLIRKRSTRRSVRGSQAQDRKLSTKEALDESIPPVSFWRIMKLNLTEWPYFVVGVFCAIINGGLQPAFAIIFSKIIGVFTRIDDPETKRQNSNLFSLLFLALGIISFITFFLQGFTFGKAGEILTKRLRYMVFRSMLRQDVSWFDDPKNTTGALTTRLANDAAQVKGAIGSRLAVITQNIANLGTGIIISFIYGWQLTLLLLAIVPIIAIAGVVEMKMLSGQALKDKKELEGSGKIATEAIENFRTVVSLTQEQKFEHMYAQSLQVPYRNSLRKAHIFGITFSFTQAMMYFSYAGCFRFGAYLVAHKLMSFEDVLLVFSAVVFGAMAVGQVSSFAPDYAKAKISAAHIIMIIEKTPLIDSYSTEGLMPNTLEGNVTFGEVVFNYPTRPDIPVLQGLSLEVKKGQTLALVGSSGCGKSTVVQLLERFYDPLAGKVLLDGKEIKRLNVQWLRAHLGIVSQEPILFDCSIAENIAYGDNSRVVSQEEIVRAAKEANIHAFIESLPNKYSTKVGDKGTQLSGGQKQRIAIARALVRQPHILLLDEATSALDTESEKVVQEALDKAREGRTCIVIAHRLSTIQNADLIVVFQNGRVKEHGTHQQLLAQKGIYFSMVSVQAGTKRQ
Chain of P-gp ATPase activity (P08183 whole entry): as above

Which results are given for `COc1ccc2c3c1O[C@H]1C[C@@H](OC(=O)CCCCCCCCC(=O)O[C@H]4C=C[C@@]56CCN(C)Cc7ccc(OC)c(c75)O[C@H]6C4)C=C[C@@]31CCN(C)C2` [Gal-2]?
more active than the known P-gp inhibitor GF120918 (rhodamine 123 accumulation) ([1]; MCF-7/DX1 cells, both at 1 µM): approximately 20%; effect on P-gp ATPase activity at low concentrations ([2]; Gal-2 < 1 µM): stimulated ATPase activity; effect on P-gp ATPase activity at higher concentrations ([2]; Gal-2 > 5 µM): ATPase stimulation was found to decrease in a concentration-dependent manner; IC50 [3]: 2 ± 0.4 µM

How did the IC50 [1] turn out when `COc1ccc2c3c1O[C@H]1C[C@@H](O)C=C[C@@]31CCN(C)C2` [galantamine, reference compound] was run?
The IC50 was greater than 100 µM.

— PMC2764298 (Biochemical and biophysical research communications, 2009)
